Tests used:
B16-F0 [1] = assay: Intracellular melanogenesis-stimulating activity in mouse B16F0 cells at 500 uM after 72 hrs by spectrophotometry relative to control; assay type: functional
B16-F0 [2] = assay: Intracellular melanogenesis-stimulating activity in mouse B16F0 cells at 250 uM after 72 hrs by spectrophotometry relative to control; assay type: functional
B16-F0 [3] = assay: Intracellular melanogenesis-stimulating activity in mouse B16F0 cells at 125 uM after 72 hrs by spectrophotometry relative to control; assay type: functional
Outline: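 After 72 h treatment of B16-F0 cells (5.0 × 10⁴ cells/well, 24 h adherence), cells were washed with PBS and lysed in 1 M NaOH at 100 °C for 30 min to solubilise melanin. Lysate absorbance was read at 405 nm as intracellular melanin, expressed as % of DMSO control; experiments repeated twice.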

B16-F0 [4] = assay: Extracellular melanogenesis-stimulating activity in mouse B16F0 cells at 500 uM after 72 hrs by spectrophotometry relative to control; assay type: functional
B16-F0 [5] = assay: Extracellular melanogenesis-stimulating activity in mouse B16F0 cells at 250 uM after 72 hrs by spectrophotometry relative to control; assay type: functional
B16-F0 [6] = assay: Extracellular melanogenesis-stimulating activity in mouse B16F0 cells at 125 uM after 72 hrs by spectrophotometry relative to control; assay type: functional
Outline: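 B16-F0 cells were seeded at 5.0 × 10⁴ cells/well, allowed to adhere for 24 h, then treated for 72 h. Culture medium was collected and its absorbance read at 510 nm as extracellular melanin. Results are % of DMSO-treated control; experiments repeated twice.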

[7] = Cytotoxicity against mouse B16F0 cells assessed as cell viability at 500 uM after 72 hrs by MTT assay; assay type: cell-based; details: read-out: Activity
[8] = Cytotoxicity against mouse B16F0 cells assessed as cell viability at 250 uM after 72 hrs by MTT assay; assay type: cell-based; details: read-out: Activity
[9] = Cytotoxicity against mouse B16F0 cells assessed as cell viability at 125 uM after 72 hrs by MTT assay; assay type: cell-based; details: read-out: Activity
Outline: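 B16-F0 murine melanoma cells in DMEM with 10% FBS, penicillin and streptomycin, at 37 °C and 5% CO₂. Seeded at 5.0 × 10⁴ cells/well, adhered 24 h, then exposed 72 h. MTT (5 mg/mL stock in PBS) added for 4 h at 37 °C, formazan taken up in isopropanol with 0.04 N HCl, A590 read. Viability given as % of DMSO control; experiments repeated twice.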

Structure (SMILES): Cn1c(=O)c2nc[nH]c2n(C)c1=O.O [THEOPHYLLINE]
- Activity (B16-F0 [1]): 166.8%
- Activity (B16-F0 [2]): 131.7%
- Activity (B16-F0 [3]): 127.6%
- Activity (B16-F0 [4]): 204%
- Activity (B16-F0 [5]): 183.2%
- Activity (B16-F0 [6]): 170.7%
- viability at 72 h, 500 µM [7]: 91.4%
- viability at 72 h, 250 µM [8]: 94.4%
- viability at 72 h, 125 µM [9]: 95.5%

Reference: ChEMBL document CHEMBL3286099, “Synthesized quercetin derivatives stimulate melanogenesis in B16 melanoma cells by influencing the expression of melanin biosynthesis proteins MITF and p38 MAPK” (Bioorg Med Chem, 2014)
